How the values were obtained:
Format in all cases: functional
[1] = Antioxidant activity assessed as inhibition of Fe(3+)/ascorbate-induced lipid peroxidation in liposomes after 1 hr by TBARS assay
How it was run: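 Lecithin liposomes were sonicated in 10 mmol/L phosphate buffer, pH 7.4. Final mix: 3.08 mg liposome/mL, 123.2 µmol FeCl3, 123.2 µmol ascorbic acid, test compound 0.025–0.4 mM. Incubated 1 h at 37 °C. MDA measured by TBA reaction; n-butanol layer read at 532 nm against a lecithin-free blank. EC50 is the concentration reducing TBARS to 50% of control.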

[2] = tested on: Radical scavenging activity; assay: Antioxidant activity assessed as DPPH radical scavenging activity after 30 mins by spectrophotometry
How it was run: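 Test compounds (0.2–6.25 mM) dissolved in DMSO, added to 6×10^-5 M methanolic DPPH. Mixture held 30 min at room temperature in the dark, then absorbance read at 517 nm against methanol. Scavenging % = [1 − A_sample/A_control] × 100, with a negative control lacking sample. Triplicates averaged; EC50 taken from dose–response.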

[3] = Antioxidant activity assessed as trolox equivalent of ABTS free radical scavenging activity after 6 mins by […]
How it was run: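 ABTS radical cation solution was added to compounds (0.2–6.25 mM). Decrease in absorbance at 734 nm was read exactly 6 min after mixing, with ethanol blanks. A Trolox standard curve (final 0–20 µM in ethanol) gives TEAC, the mM Trolox equivalent to 1 mM compound. Run in triplicate.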

[4] = Antioxidant activity assessed as reduction of […]/ferricyanide complex after 20 mins by spectrophotometry
How it was run: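 Compounds (1.6–6.25 mM) mixed with 0.2 M phosphate buffer, pH 6.6, and 1% potassium ferricyanide, 20 min at 50 °C. Stopped with 1% TCA and centrifuged at 2790 g for 10 min. Supernatant plus water and 0.1% FeCl3 read at 700 nm. EC50 is the concentration giving absorbance 0.5. Mean ± SD of triplicates.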

U-251 = assay: Growth inhibition in human U251 cells assessed as viable cells at 10 uM after 48 hrs by sulforhodamine B assay; details: U-251, 48 h, read-out: Activity
How it was run: (§1)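 NCI 60-line screen, single dose 10^-5 M, 48 h continuous exposure. Cells grown in RPMI 1640 with 5% FBS and 2 mM L-glutamine, plated at 5000–40,000 cells/well and preincubated 24 h at 37 °C, 5% CO2. Drug stocks in DMSO. Endpoint: TCA fixation, SRB staining, absorbance at 515 nm. Growth % relative to untreated controls and time-zero plates.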

SNB-19 = assay: Growth inhibition in human SNB19 cells assessed as viable cells at 10 uM after 48 hrs by sulforhodamine B assay; details: SNB-19, 48 h, read-out: Activity
SNB-75 = assay: Growth inhibition in human SNB75 cells assessed as viable cells at 10 uM after 48 hrs by sulforhodamine B assay; details: SNB-75, 48 h, read-out: Activity
SF-268 = assay: Growth inhibition in human SF268 cells assessed as viable cells at 10 uM after 48 hrs by sulforhodamine B assay; details: SF-268, 48 h, read-out: Activity
SF-539 = assay: Growth inhibition in human SF539 cells assessed as viable cells at 10 uM after 48 hrs by sulforhodamine B assay; details: SF-539, 48 h, read-out: Activity
OVCAR-5 = assay: Growth inhibition in human OVCAR5 cells assessed as viable cells at 10 uM after 48 hrs by sulforhodamine B assay; details: OVCAR-5, 48 h, read-out: Activity
MDA-MB-231 = assay: Growth inhibition in human MDA-MB-231/ATCC cells assessed as viable cells at 10 uM after 48 hrs by sulforhodamine B assay; details: MDA-MB-231, 48 h, read-out: Activity; how it was run: as §1
OVCAR-3 = assay: Growth inhibition in human OVCAR-3 cells assessed as viable cells at 10 uM after 48 hrs by sulforhodamine B assay; details: OVCAR-3, 48 h, read-out: Activity
T47D = assay: Growth inhibition in human T47D cells assessed as viable cells at 10 uM after 48 hrs by sulforhodamine B assay; details: read-out: Activity
ACHN = assay: Growth inhibition in human ACHN cells assessed as viable cells at 10 uM after 48 hrs by sulforhodamine B assay; details: read-out: Activity; how it was run: as §1
CAKI-1 = assay: Growth inhibition in human Caki1 cells assessed as viable cells at 10 uM after 48 hrs by sulforhodamine B assay; details: CAKI-1, 48 h, read-out: Activity; how it was run: as §1
M14 = assay: Growth inhibition in human M14 cells assessed as viable cells at 10 uM after 48 hrs by sulforhodamine B assay; details: M14, 48 h, read-out: Activity; how it was run: as §1
SK-OV-3 = assay: Growth inhibition in human SKOV3 cells assessed as viable cells at 10 uM after 48 hrs by sulforhodamine B assay; details: SK-OV-3, 48 h, read-out: Activity; how it was run: as §1
DU-145 = assay: Growth inhibition in human DU145 cells assessed as viable cells at 10 uM after 48 hrs by sulforhodamine B assay; details: DU-145, 48 h, read-out: Activity; how it was run: as §1
PC-3 = assay: Growth inhibition in human PC3 cells assessed as viable cells at 10 uM after 48 hrs by sulforhodamine B assay; details: PC-3, 48 h, read-out: Activity; how it was run: as §1
OVCAR-4 = assay: Growth inhibition in human OVCAR4 cells assessed as viable cells at 10 uM after 48 hrs by sulforhodamine B assay; details: OVCAR-4, 48 h, read-out: Activity
SF-295 = assay: Growth inhibition in human SF295 cells assessed as viable cells at 10 uM after 48 hrs by sulforhodamine B assay; details: SF-295, 48 h, read-out: Activity
SK-MEL-5 = assay: Growth inhibition in human SK-MEL-5 cells assessed as viable cells at 10 uM after 48 hrs by sulforhodamine B assay; details: SK-MEL-5, 48 h, read-out: Activity
OVCAR-8 = assay: Growth inhibition in human OVCAR8 cells assessed as viable cells at 10 uM after 48 hrs by sulforhodamine B assay; details: OVCAR-8, 48 h, read-out: Activity
IGROV-1 = assay: Growth inhibition in human IGROV1 cells assessed as viable cells at 10 uM after 48 hrs by sulforhodamine B assay; details: IGROV-1, 48 h, read-out: Activity
MCF7 = assay: Growth inhibition in human MCF7 cells assessed as viable cells at 10 uM after 48 hrs by sulforhodamine B assay; details: MCF7, 48 h, read-out: Activity; how it was run: as §1
LOX IMVI = assay: Growth inhibition in human LOXIMVI cells assessed as viable cells at 10 uM after 48 hrs by sulforhodamine B assay; details: read-out: Activity
SK-MEL-28 = assay: Growth inhibition in human SK-MEL-28 cells assessed as viable cells at 10 uM after 48 hrs by sulforhodamine B assay; details: SK-MEL-28, 48 h, read-out: Activity; how it was run: as §1
Malme-3M = assay: Growth inhibition in human MALME-3M cells assessed as viable cells at 10 uM after 48 hrs by sulforhodamine B assay; details: read-out: Activity
MDA-MB-435 = assay: Growth inhibition in human MDA-MB-435 cells assessed as viable cells at 10 uM after 48 hrs by sulforhodamine B assay; details: MDA-MB-435, 48 h, read-out: Activity
TK-10 = assay: Growth inhibition in human TK10 cells assessed as viable cells at 10 uM after 48 hrs by sulforhodamine B assay; details: TK-10, 48 h, read-out: Activity; how it was run: as §1
UACC-62 = assay: Growth inhibition in human UACC62 cells assessed as viable cells at 10 uM after 48 hrs by sulforhodamine B assay; details: UACC-62, 48 h, read-out: Activity
786-0 = assay: Growth inhibition in human 786-0 cells assessed as viable cells at 10 uM after 48 hrs by sulforhodamine B assay; details: 786-0, 48 h, read-out: Activity; how it was run: as §1
UACC-257 = assay: Growth inhibition in human UACC257 cells assessed as viable cells at 10 uM after 48 hrs by sulforhodamine B assay; details: UACC-257, 48 h, read-out: Activity
MDA-MB-468 = assay: Growth inhibition in human MDA-MB-468 cells assessed as viable cells at 10 uM after 48 hrs by sulforhodamine B assay; details: MDA-MB-468, 48 h, read-out: Activity; how it was run: as §1
UO-31 = assay: Growth inhibition in human UO31 cells assessed as viable cells at 10 uM after 48 hrs by sulforhodamine B assay; details: UO-31, 48 h, read-out: Activity; how it was run: as §1
[5] = Growth inhibition in human Hs 578T cells assessed as viable cells at 10 uM after 48 hrs by sulforhodamine B assay; details: read-out: Activity; how it was run: as §1
SN12C = assay: Growth inhibition in human SN12C cells assessed as viable cells at 10 uM after 48 hrs by sulforhodamine B assay; details: read-out: Activity; how it was run: as §1
SK-MEL-2 = assay: Growth inhibition in human SK-MEL-2 cells assessed as viable cells at 10 uM after 48 hrs by sulforhodamine B assay; details: SK-MEL-2, 48 h, read-out: Activity
A498 = assay: Growth inhibition in human A498 cells assessed as viable cells at 10 uM after 48 hrs by sulforhodamine B assay; details: A498, 48 h, read-out: Activity; how it was run: as §1
BT-549 = assay: Growth inhibition in human BT549 cells assessed as viable cells at 10 uM after 48 hrs by sulforhodamine B assay; details: BT-549, 48 h, read-out: Activity; how it was run: as §1
NCI/ADR-RES = assay: Growth inhibition in human NCI/ADR-RES cells assessed as viable cells at 10 uM after 48 hrs by sulforhodamine B assay; details: read-out: Activity; how it was run: as §1

## Cc1ccc2c(c1)C1(Nc3ccccc3S1)C(=O)N2 (stereo unspecified)
[1]
  EC50: 41 µM
[2]
  EC50: 1300 µM
[3]
  EC50: 1020 µM
[4]
  EC50: 1360 µM

## O=C1Nc2ccc(Cl)cc2C12Nc1ccccc1S2 (stereo unspecified)
[1]
  EC50: 49 µM
U-251
  viability at 10 µM: 98.5%
[2]
  EC50: 1780 µM
SNB-19
  viability at 10 µM: 107%
SNB-75
  viability at 10 µM: 55.8%
SF-268
  viability at 10 µM: 83.2%
[3]
  EC50: 1030 µM
SF-539
  viability at 10 µM: 97.4%
[4]
  EC50: 510 µM

## O=C1Nc2ccc([N+](=O)[O-])cc2C12Nc1ccccc1S2 (stereo unspecified)
[1]
  EC50: 87 µM
[2]
  EC50: 1300 µM
[3]
  EC50: 1630 µM
[4]
  EC50: 800 µM

## Cc1ccc2c(c1)C1(Nc3ccccc3S1)C(=O)N2C (stereo unspecified)
[1]
  EC50: 34 µM
[2]
  EC50: 980 µM
[3]
  EC50: 980 µM
[4]
  EC50: 700 µM

## CN1C(=O)C2(Nc3ccccc3S2)c2cc(OC(F)(F)F)ccc21 (stereo unspecified)
OVCAR-5
  viability at 10 µM: 121%
MDA-MB-231
  viability at 10 µM: 96.2%
[1]
  EC50: 84 µM
OVCAR-3
  viability at 10 µM: 103%
T47D
  viability at 10 µM: 60%
ACHN
  viability at 10 µM: 80.9%
CAKI-1
  viability at 10 µM: 96.8%
M14
  viability at 10 µM: 102%
SK-OV-3
  viability at 10 µM: 102%
U-251
  viability at 10 µM: 88.4%
DU-145
  viability at 10 µM: 107%
[2]
  EC50: 1620 µM
PC-3
  viability at 10 µM: 84.6%
OVCAR-4
  viability at 10 µM: 73.4%
SF-295
  viability at 10 µM: 102%
SNB-19
  viability at 10 µM: 92.4%
SK-MEL-5
  viability at 10 µM: 99.7%
OVCAR-8
  viability at 10 µM: 99.1%
IGROV-1
  viability at 10 µM: 86.2%
MCF7
  viability at 10 µM: 82.8%
LOX IMVI
  viability at 10 µM: 98.6%
SK-MEL-28
  viability at 10 µM: 103%
SNB-75
  viability at 10 µM: 55.3%
Malme-3M
  viability at 10 µM: 98.5%
MDA-MB-435
  viability at 10 µM: 100%
TK-10
  viability at 10 µM: 105%
SF-268
  viability at 10 µM: 97.7%
[3]
  EC50: 1370 µM
UACC-62
  viability at 10 µM: 80.4%
786-0
  viability at 10 µM: 108%
UACC-257
  viability at 10 µM: 102%
MDA-MB-468
  viability at 10 µM: 112%
SF-539
  viability at 10 µM: 116%
UO-31
  viability at 10 µM: 58.3%
[5]
  viability at 10 µM: 92.4%
SN12C
  viability at 10 µM: 105%
SK-MEL-2
  viability at 10 µM: 101%
A498
  viability at 10 µM: 108%
[4]
  EC50: 4940 µM
BT-549
  viability at 10 µM: 108%
NCI/ADR-RES
  viability at 10 µM: 100%

## CN1C(=O)C2(Nc3ccccc3S2)c2cc(Cl)ccc21 (stereo unspecified)
[1]
  EC50: 75 µM
[2]
  EC50: 1240 µM
[3]
  EC50: 1140 µM
[4]
  EC50: 4020 µM

## CN1C(=O)C2(Nc3ccccc3S2)c2cc(Br)ccc21 (stereo unspecified)
[1]
  EC50: 34 µM
[2]
  EC50: 1010 µM
[3]
  EC50: 1040 µM
[4]
  EC50: 4220 µM

## CN1C(=O)C2(Nc3ccccc3S2)c2cc([N+](=O)[O-])ccc21 (stereo unspecified)
[1]
  EC50: 92 µM
[2]
  EC50: 1270 µM
[3]
  EC50: 1340 µM
[4]
  EC50: 5140 µM

## Cc1c(C)c2c(c(C)c1O)CC[C@@](C)(CCC[C@H](C)CCC[C@H](C)CCCC(C)C)O2 [ALPHA-TOCOPHEROL]
[1]
  EC50: 153 µM
[2]
  EC50: 350 µM
[3]
  EC50: 1200 µM
[4]
  EC50: 1950 µM

## O=C1O[C@H]([C@@H](O)CO)C(O)=C1O [ASCORBIC ACID]
[2]
  EC50: 360 µM
[3]
  EC50: 1200 µM
[4]
  EC50: 650 µM

From ChEMBL document CHEMBL1154871, “Synthesis of new spiroindolinones incorporating a benzothiazole moiety as antioxidant agents” (Eur J Med Chem, 2010)
